Compound activity: PubChem BioAssay, several laboratories
The list is not random: actives were taken first. Their share in the collection is about 5.8%.
RBBP9 inh – blocks human serine hydrolase RBBP9. 220,000 tested, 0.2% active. inhibition, % at 7.94 µM. AID 1515. recombinant RBBP9, FP-Rh probe fluorescence polarization;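 active = inhibition above the campaign mean of all tested compounds plus 3 SD, cut at about 14% in these data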
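Controls: DMSO-treated enzyme wells and wells lacking RBBP9 | Material: RBBP9 protein | Technique: Fluorescence polarization | Replication: Single well per compound, no replicates | Buffer or medium: Tris-NaCl-Pluronic buffer, pH 8.0 | Timing: 30 min compound preincubation, 45 min probe labeling, 25 °C | Read-out basis: Percent inhibition from mP, scaled between DMSO and no-protein wells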
ROMK mod – modulates human ROMK potassium channel activity. B-score at 10 µM. Tet-inducible ROMK, thallium flux fluorescence; actives lie on both sides. 130,000 tested, 2% active. P48048. AID 1918;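 active = signal ratio slope over the read window, or its plate-corrected B-score, at least 3 SD from the plate mean, either direction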;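 note: B-score of the F/F0 ratio slope over 7 to 12 s after thallium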
NCF1 inh – p47phox (human) inhibition; 220,000 tested, 0.53% active; p47phox/p22phox peptide binding, fluorescence polarization, 2 h; AID 1274; P14598; inhibition, % at 24.7 µM;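 active = inhibition above about 30%, limit read from the data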
14-3-3 Bad inh – disrupts binding of bovine 14-3-3 zeta to phospho-Bad peptide. TR-FRET 14-3-3zeta/Dy647-pBad peptide displacement, 1 h. AID 781. inhibition, % at 21.7 µM. 220,000 tested, 0.71% active;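 active = inhibition above about 70%, limit read from the data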
WT yeast gro inh – growth inhibition of WT yeast, mitochondrial fusion screen; mitochondrial fusion phenotypic screen, WT strain; 190,000 tested, 2.1% active; inhibition, % at 10 µM; AID 1362; in the data active = inhibition above about 58%; tested in S. cerevisiae
Cl transport mod – KCC2 (human) Cl- transport modulation; Q9H2X9; KCC2 cells, thallium flux FluoZin-2 fluorescence; B-score of Tl+ flux slope (higher = more flux/activation; lower = inhibition) at 10 µM; 190,000 tested, 2.2% active;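 active = thallium flux slope and its plate-corrected score both differing from the plate sample mean at a set confidence after two filtering rounds, in either direction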;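 note: slope of fluorescence scaled to starting intensity during 10 to 20 s after thallium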
Each line names hits and unclear results; the compound was inactive in the other large screens; [ ] = remark or other dose.

CC(=O)c1ccc(-n2c(C)ccc2-c2ccccc2)cc1	WT yeast gro inh 62
C=CCc1ccccc1OCCCCN1CCCC1	14-3-3 Bad inh 79 (no result: ROMK mod)
COCc1cc(N2CCOCC2)nc(SCc2ccc(Cl)cc2)n1	none
COc1ccc(C=O)c(OC)c1	none (no result: Cl transport mod)
O=C(Nc1ccc(Cl)c(C(F)(F)F)c1)c1ccco1	WT yeast gro inh 72 (no result: ROMK mod)
CC1CCN(c2ccccc2NC(=S)NC(=O)C(C)(C)C)CC1	WT yeast gro inh 78
O=C(NNc1ccc(C2CCCCC2)cc1)C(O)(c1ccccc1)c1cccs1 (stereo unspecified)	WT yeast gro inh 89.0 (no result: ROMK mod)
Cc1cc2[nH]c3c(c[n+](C)c4ccccc34)c2cc1C	NCF1 inh 50
Cc1nnc(SCc2nnc(-c3cccs3)o2)n1Cc1ccccc1	none
COc1cccc(/C=N/NC(=O)CC2C(=O)NN=C2C)c1OC (stereo unspecified)	none (no result: ROMK mod)
CN1CCN(C(=S)NC(=O)c2ccc(S(=O)(=O)N3CCOCC3)cc2)CC1	none
Cc1ccc(C)c(Cn2c(C)nc3c(sc(=S)n3-c3ccccc3)c2=O)c1	none
CC1CCCCC1NC(=O)C1CCC(CNc2c(N3CCCCC3)c(=O)c2=O)CC1 (stereo unspecified)	none (no result: WT yeast gro inh)
CCOC(=O)C1CCN(C(=O)Nc2cc(Cl)cc(Cl)c2)CC1	none (no result: WT yeast gro inh)
COc1ccc(/C=N/NC(=O)c2cc(C34CC5CC(CC(C5)C3)C4)[nH]n2)cc1OC	none (no result: ROMK mod)
Cc1ccc(NC(=O)c2cc(-n3cnnc3)ccc2Cl)c(C)c1	NCF1 inh 42 (no result: ROMK mod)
Clc1ccc(Cc2ccc(SCc3ccccc3)nn2)c(Cl)c1	14-3-3 Bad inh 72 (no result: ROMK mod)
COc1ccc(-n2c(C)cc(-c3csc(N)n3)c2C)cc1	none
Cc1cccc(N2CCN(C(=O)c3c(C)nn(Cc4ccccc4Cl)c3C)CC2)c1C	WT yeast gro inh 60
COC(=O)CNC(=O)c1ccc(F)cc1	none (no result: WT yeast gro inh)
CN1C(=O)N(C)C2(c3ccccc3)N(C)C(=O)NC12c1ccccc1 (stereo unspecified)	NCF1 inh 49 (no result: ROMK mod, Cl transport mod)
CC(NC(=O)Nc1ccc(Cl)c(Cl)c1)C(c1ccccc1)N1CCOCC1 (stereo unspecified)	WT yeast gro inh 75.0
CCCCc1nc2sc3c(=O)n(N)cnc3c2c2c1CCC2	none
O=C(NC(=S)Nc1ccc(N2CCCCC2)c(Cl)c1)c1cccs1	Cl transport mod 32 (no result: ROMK mod, NCF1 inh, 14-3-3 Bad inh, WT yeast gro inh)
O=c1c2cc(Cl)ccc2[nH]c(=S)n1Cc1cccs1	Cl transport mod 19
CC1CC1C(=O)Nc1nc(-c2cccs2)c(-c2cccs2)s1 (stereo unspecified)	WT yeast gro inh 76
Cc1cc(Nc2ccccc2)nn1C(=O)c1ccccc1	none (no result: ROMK mod)
N#Cc1nc(Cc2cccc3ccccc23)oc1N1CCC(C(N)=O)CC1	Cl transport mod -7.4
O=C(O)c1cccc(N2C(=O)/C(=C/c3ccc(SCc4ccc(Cl)cc4)o3)SC2=S)c1	ROMK mod -4.2, 14-3-3 Bad inh 85
COc1ccc(NC(=O)CSc2nnc(NC(C)=O)s2)c([N+](=O)[O-])c1	none
Cc1ccc(-n2c(SCC(=O)NC3CCS(=O)(=O)C3)nc3ccccc3c2=O)cc1 (stereo unspecified)	none
C=CCNC(=S)NNC(=O)COc1ccc(Br)cc1	none
CCO[C@H]1OC(C(=O)N2CCOCC2)=C[C@@H](C2CC2)[C@@H]1CCCO	none (no result: ROMK mod, NCF1 inh)
CC(C)c1cc(C(N)=O)c(NC(=O)c2cccc(COc3ccc(Cl)cc3)c2)s1	WT yeast gro inh 65
O=S(=O)(Nc1cc2nc3ccccc3nc2n1Cc1ccccc1)c1ccc(Cl)cc1	none (no result: ROMK mod)
O=C(c1ccco1)N1C(=O)c2cccc3cccc1c23	NCF1 inh 150 (no result: ROMK mod)
CCOc1ccc(N/C(=N/c2nc(C)cc(C)n2)NC(C)=O)cc1	none (no result: ROMK mod, WT yeast gro inh)
CSc1ccc(Cl)c(C(=O)NCCOc2cc(C(C)C)ccc2C)c1	WT yeast gro inh 67 (no result: ROMK mod)
O=[N+]([O-])c1ccc(N2CCC(O)CC2)nc1	none
Cc1cccc(C)c1OCCCN1CCCC1	none
CCOC(=O)c1ccc(NC(=S)Nc2ccccc2)cc1	none (no result: ROMK mod)
CCCNC(=S)N1CC2(C)CN(C(=O)C(=O)OC)CC(C)(C1)C2=O	none
Nc1nc(-c2ccc(Cl)cc2)nn1C(=O)c1cccs1	none
COc1ccc(NC(=O)COc2ccc(/C=N/NC(=O)c3cccnc3)cc2OC)cc1	none (no result: ROMK mod)
C[N+]1(CC(=O)Nc2ccccc2Cl)CCN(C(=O)c2cccs2)CC1	NCF1 inh 94
